The list is not random: actives were taken first. Their share in the collection is about 3.5%.
MrgX1 antagonist – blocks BAM8-22 activation of human MrgX1 receptor; MRGX1-HEK293 calcium flux, Fluo-4, BAM8-22 antagonism; active compounds read low; B-score at 10 µM; hit rate 1.3% among 310,000;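 active = calcium-response B-score plate-corrected more than 3 library SD below zero, starting fluorescence within 5 deviations, no agonist response on first addition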;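 also: peak minus trough fluorescence over baseline after final BAM8-22 challenge near maximal dose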
Target sequence (Q96LB2 whole entry, looked up): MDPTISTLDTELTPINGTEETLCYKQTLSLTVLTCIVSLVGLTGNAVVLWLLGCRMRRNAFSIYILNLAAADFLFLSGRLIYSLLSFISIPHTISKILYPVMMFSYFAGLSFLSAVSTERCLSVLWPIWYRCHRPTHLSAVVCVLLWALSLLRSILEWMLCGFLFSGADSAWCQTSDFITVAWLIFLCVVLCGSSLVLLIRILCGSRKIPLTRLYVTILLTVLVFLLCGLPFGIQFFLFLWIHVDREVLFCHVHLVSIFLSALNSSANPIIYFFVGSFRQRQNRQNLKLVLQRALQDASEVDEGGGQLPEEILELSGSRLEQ
RGS4 inh – human RGS4 inhibition; P49798; HEK293 M3R/RGS4 inducible, Fluo-4 calcium flux; active compounds read high; triggered by carbachol at its EC20; B-score at 10 µM; hit rate 0.45% among 310,000; AID 463165;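 active = B-score, a plate-corrected calcium signal, over three deviations above library mean, with baseline fluorescence within five deviations of library mean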;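 also: RGS4 expression induced by doxycycline in cells with stable M3 receptor; B-score is computed from the integrated fluorescence ratio over baseline after carbachol; higher B-score means a larger calcium signal and so more RGS4 inhibition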
Target sequence (P49798 whole entry, looked up): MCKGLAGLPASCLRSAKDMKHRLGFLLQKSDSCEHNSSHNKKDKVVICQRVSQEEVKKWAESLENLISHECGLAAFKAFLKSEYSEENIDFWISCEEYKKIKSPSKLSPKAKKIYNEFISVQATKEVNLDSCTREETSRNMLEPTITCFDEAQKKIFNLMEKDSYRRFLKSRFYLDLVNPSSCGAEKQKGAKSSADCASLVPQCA
MrgX1 agonist – agonists of human MrgX1 receptor | Q96LB2 | MrgX1-HEK293 cells, Fluo-4 calcium fluorescence, agonist mode; active compounds read high | B-score at 10 µM | hit rate 0.44% among 310,000;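 active = calcium response B-score plate-corrected fluorescence ratio at least 3 library SD, with starting fluorescence B-score inside 5 SD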
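Assay system: MrgX1-expressing HEK293 cells / Amount: fifteen thousand cells per well / Doses: test compound in the initial addition of three / Timing: cells plated overnight, dye loaded 0.5 h 37 °C, 0.5 h room temperature / Technique: kinetic calcium dye fluorescence, Fluo-4 NW / Control set: positive and negative controls per plate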
MrgX1 PAM – allosterically activates human MrgX1 receptor signaling; Q96LB2; MrgX1-HEK293, Fluo-4 calcium flux, FDSS; active compounds read high; B-score at 10 µM; hit rate 0.63% among 310,000; AID 588675;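 active = plate-corrected calcium response at least 3 library SD above typical, normal starting fluorescence, not activating the receptor alone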;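 also: compound read alongside a low EC10 to EC30 dose of BAM8-22 agonist; peak minus trough fluorescence over baseline measured at the second addition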
RGS4 pot – RGS4 potentiation or activation; HEK293 M3R/inducible RGS4, carbachol calcium flux Fluo4; active compounds read low; B-score at 10 µM; hit rate 0.92% among 310,000; AID 463111;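 active = B-score of the integrated calcium signal more than 4 SD below the library mean, with starting fluorescence not abnormally high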;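 also: negative B-score means reduced calcium response which marks RGS4 activation or potentiation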
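Detection: kinetic calcium fluorescence imaging with Fluo4-AM dye, 2 µM / Material: HEK293 cells with stable M3R and inducible RGS4 / Schedule: recording 10 s baseline at 1 Hz, 100 s post-agonist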
The depositor's hits bear a star; i = inactive; / = no result given.

SMILES	MrgX1 antagonist	RGS4 inh	MrgX1 agonist	MrgX1 PAM	RGS4 pot
COCCOC(=O)/C(C#N)=C/c1cn(Cc2ccccc2)nc1-c1cccnc1	i	i	i	i	i
COc1cc2c(cc1OC)C(C)N(C(=S)NC(=O)c1ccccc1)CC2 (stereo not given)	i	i	i	i	i
CCOc1ccc(CCNC(=O)C2CC(C)=CCC2C(=O)O)cc1OCC (stereo not given)	i	i	i	i	i
OCCCNCc1ccc(N(c2ccccc2)c2ccccc2)cc1	i	i	i	i	-7.29*
Cc1ccc(NC(=O)CN2C(=O)S/C(=C\c3cc(Cl)c(OCC(=O)O)c(Cl)c3)C2=O)cc1	i	i	i	i	i
O=C1CCCc2ccccc2N1Cc1cccc(Cl)c1	i	/	i	i	/
O=C(/C=C/c1ccccc1Cl)Nc1ccc(-c2nnc3n2CCCCC3)cc1	i	i	i	i	-8.12*
Cc1cc(NC(=S)Nc2ccccc2)ccc1Br	i	i	i	i	i
O=C(c1ccc(Cn2c(=O)[nH]c3ccccc3c2=O)cc1)N1CCN(c2ccccn2)CC1	i	i	i	i	i
COc1cccc(C2c3c(-c4cc(Cl)c(C)cc4O)n[nH]c3C(=O)N2Cc2cccnc2)c1 (stereo not given)	i	10.5*	i	i	i
COc1cccc(/C=N/n2c(-c3n[nH]c4c3CCC4)n[nH]c2=S)c1OC	i	i	i	i	-7.29*
Cc1nc(-c2cccc(NC(=O)c3cccs3)c2)cs1	i	i	i	i	i
O=C(c1cccc(F)c1)N1CCN(S(=O)(=O)Cc2ccccc2)CC1	i	i	i	i	i
O=C(c1cccc(Cl)c1)N1CCC(N2CCC(C(=O)N3CCCC3)CC2)CC1	i	i	i	i	i
CCN(CC)CCCNC(=O)C1CCN(C(=O)c2cc3sccc3n2Cc2ccc(F)cc2)CC1	-5.96*	i	i	i	i
COc1ccc(NC(=O)/C(C#N)=C\c2ccc(N3CCOCC3)o2)cc1	i	i	i	i	-8.57*
COc1ccc(OCC(=O)NNC(=O)c2cccs2)cc1	i	i	i	i	i
CC(/C=N/NC(=O)Cn1cnc2ccccc21)=C\c1ccccc1	i	i	i	i	i
Cc1cc(NS(=O)(=O)c2ccc(Nc3nc(-c4sc(N)nc4C)cs3)cc2)no1	i	i	i	i	i
Cc1ccc2cc(C3CC(c4ccco4)=NN3S(=O)(=O)c3ccccc3)c(Cl)nc2c1 (stereo not given)	i	i	37.8*	i	i
C/C(=N\NC(=O)c1ccc(Cn2cc([N+](=O)[O-])cn2)o1)c1cccc(NC(=O)C(C)C)c1	-5.62*	i	i	i	i
Cc1ccc2c(c1)C(O)(c1c(C)[nH]c3ccccc13)C(=O)N2 (stereo not given)	i	6.31*	i	i	i
CC1CC(CC(C)C(=O)Nc2nncs2)C(=O)O1 (stereo not given)	i	i	i	i	i
COCCNC(=O)CS(=O)Cc1nc(-c2ccccc2C)oc1C (stereo not given)	-5.27*	i	i	i	i
Cc1ccc(C(=O)Nc2cccc3cccnc23)cc1C	i	i	i	i	i
SMILES	MrgX1 antagonist	RGS4 inh	MrgX1 agonist	MrgX1 PAM	RGS4 pot
Cc1noc(C)c1COC(=O)c1cccc(S(=O)(=O)N2c3ccccc3CC2C)c1 (stereo not given)	i	i	i	i	-7.4*
Cc1ccc(-c2nn(-c3ccccc3)cc2/C=N/n2c(-c3cccs3)n[nH]c2=S)cc1	i	i	i	i	i
CC1=NN(C(=O)Cc2ccc([N+](=O)[O-])cc2)C(O)(c2ccccc2)C1 (stereo not given)	i	i	i	i	i
CCC(C)Nc1nc(N)c([N+](=O)[O-])c(NCCO)n1 (stereo not given)	i	i	i	16.7*	i
Cc1cc(S(=O)(=O)N2CCOCC2)ccc1OCC(=O)Nc1ccc(Br)cc1F	i	i	i	i	i
Cc1cc(CNC(=O)COC(=O)Cn2[nH]c(=O)c3ccccc3c2=O)cc(C)c1O	i	i	i	i	i
ClCC1=Nc2cccc3cccc(c23)N1	i	8.65*	i	i	i
CN(C)CCCN(C(=O)c1ccc(S(=O)(=O)N(C)C2CCCCC2)cc1)c1nc2ccc(F)cc2s1	i	i	i	i	i
CN(C)[C@@H]1CCC[C@@H]1OC(=O)C(c1ccccc1)c1ccccc1	i	i	i	i	-7*
Cc1ccc(-c2cn3nc(-c4ccccc4)c(-c4ccccc4)nc3n2)cc1	i	i	i	i	-6.98*
O=C(O)c1cccc(-c2ccc(/C=N/Nc3ccc([N+](=O)[O-])cc3)o2)c1	-7*	i	i	i	i
Cc1ccc(C2Oc3ccccc3C3=C2C(c2cccs2)n2ncnc2N3)cc1 (stereo not given)	i	i	i	i	-7.28*
CC1=NN(c2ccc(C)cc2)C(=O)/C1=C\c1ccc(Br)s1	-6.48*	i	i	i	i
CCn1cc(C(=O)N[C@H](C(=O)NCCN2CCOCC2)C(C)C)c(=O)c2cc3c(cc21)OCO3	i	i	i	i	i
O=C(O)/C=C/C(=O)c1ccc2c(c1)CCc1ccccc1-2	-5.21*	i	i	i	i
O=C1C=C(N2CCCCCC2)C(=O)N1c1ccc(Cl)cc1	i	i	i	i	-7.05*
CC(Cc1ccco1)NC(=O)c1ccc(C(F)(F)F)cc1 (stereo not given)	i	i	i	i	i
CC(C)C[C@H](NC(=O)c1[nH]cnc1C(=O)Nc1ccc(CNC(=O)OC(C)(C)C)cc1)C(=O)OC(C)(C)C	i	i	i	i	-7.04*
CN1CCN(C(=O)CCN2C(=O)c3ccccc3S2(=O)=O)CC1	-7.45*	i	i	i	i
O=C(NC1CC1)C1CC(=O)N(c2cccc(Cl)c2Cl)C1 (stereo not given)	i	i	i	i	i
CCOc1ncccc1C(=O)Nc1cccc(C(=O)Nc2cccc(S(=O)(=O)CCO)c2)c1	-5.27*	i	i	i	i
COc1ccc(-c2csc(NC(=O)CN3C(=O)C4CC=CCC4C3=O)n2)cc1OC (stereo not given)	i	i	47.8*	i	i
CCC(=O)Nc1cc(C(=O)NCC2CCCN2CC)c(OC)cc1N(C)C (stereo not given)	i	i	i	i	i
COc1ccc(CNC(=O)CN(Cc2ccccc2)S(=O)(=O)c2ccc(Cl)cc2)cc1	-4.87*	i	i	i	i
